Test results from publication PMC2933309 (Cancer biology & therapy, 2010).
Entries after “also recorded” stand apart in the source; their conditions may differ.

Columns and labels:
[1] = test system: subcutaneous human tumor xenografts; conditions: oral administration; lung, prostate, pancreatic, glioma, colon, breast; cited from earlier work
[2] = test system: lung carcinoma xenografts; conditions: cited from earlier work
prostate carcinoma cells = conditions: in vitro; cited from earlier work
Pharmacokinetic = format: in vivo, Balb/c mice; conditions: plasma; for Cmax: mice
[3] = PND-1186 levels in tumor samples by HPLC and mass spectroscopy; format: in vivo, Balb/c mice; conditions: for maximal PND-1186 in tumors / time to maximal PND-1186 in tumors: subcutaneous 4T1 tumors
[4] = target: FAK Tyr-397 phosphorylation (pY397 FAK) (Mus musculus, UniProt P34152); test: Immunoblotting of tumor FAK Tyr-397 phosphorylation in 4T1 tumors; format: in vivo, Balb/c mice
Sequence of FAK Tyr-397 phosphorylation (pY397 FAK) (P34152 whole entry): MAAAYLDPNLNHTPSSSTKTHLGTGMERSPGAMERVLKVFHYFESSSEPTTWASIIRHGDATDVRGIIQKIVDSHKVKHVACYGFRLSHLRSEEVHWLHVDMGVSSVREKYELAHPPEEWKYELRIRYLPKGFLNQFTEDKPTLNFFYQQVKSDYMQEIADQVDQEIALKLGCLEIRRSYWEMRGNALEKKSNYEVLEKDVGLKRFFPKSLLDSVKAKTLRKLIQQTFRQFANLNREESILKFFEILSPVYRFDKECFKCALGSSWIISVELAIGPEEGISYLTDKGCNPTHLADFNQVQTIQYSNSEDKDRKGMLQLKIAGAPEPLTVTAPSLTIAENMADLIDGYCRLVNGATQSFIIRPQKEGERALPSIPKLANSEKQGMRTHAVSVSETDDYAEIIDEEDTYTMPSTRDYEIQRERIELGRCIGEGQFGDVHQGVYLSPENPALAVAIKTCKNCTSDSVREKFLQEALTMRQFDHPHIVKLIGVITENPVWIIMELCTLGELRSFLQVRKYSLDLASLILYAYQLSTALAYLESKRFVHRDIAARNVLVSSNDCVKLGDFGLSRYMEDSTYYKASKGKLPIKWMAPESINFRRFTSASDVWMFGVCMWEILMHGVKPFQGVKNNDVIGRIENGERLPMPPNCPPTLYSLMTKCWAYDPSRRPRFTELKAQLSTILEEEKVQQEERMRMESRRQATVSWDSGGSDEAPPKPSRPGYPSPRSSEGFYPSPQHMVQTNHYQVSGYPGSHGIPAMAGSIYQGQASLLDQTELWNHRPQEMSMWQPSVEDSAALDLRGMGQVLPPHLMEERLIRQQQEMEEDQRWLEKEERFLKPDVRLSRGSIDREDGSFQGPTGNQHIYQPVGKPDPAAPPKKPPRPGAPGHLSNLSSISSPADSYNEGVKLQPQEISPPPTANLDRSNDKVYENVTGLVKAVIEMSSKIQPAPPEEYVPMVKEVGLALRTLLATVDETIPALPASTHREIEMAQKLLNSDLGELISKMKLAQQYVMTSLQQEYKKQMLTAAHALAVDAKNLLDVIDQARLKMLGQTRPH

[5] = test system: p130Cas Tyr-410 phosphorylation (pY410Cas); test: Immunoblotting of tumor p130Cas Tyr-410 phosphorylation in 4T1 tumors; format: in vivo, Balb/c mice
[6] = test system: 4T1 orthotopic breast carcinoma tumors; test: Orthotopic 4T1 breast carcinoma tumor growth; format: in vivo, Balb/c mice
[7] = test system: 4T1 tumor blood vessels (CD31); test: Anti-CD31 staining of 4T1 orthotopic tumors; format: in vivo, Balb/c mice; conditions: 150 mg/kg p.o. b.i.d.
[8] = test system: tumor-associated splenomegaly; test: Spleen weight in 4T1 tumor-bearing mice; format: in vivo, Balb/c mice
[9] = test system: TNFα-stimulated IL-6 production in 4T1 cells; test: IL-6 ELISA of TNFα-stimulated 4T1 cells; format: cell-based, murine; conditions: 0.25 to 1.0 µM, TNFα 10 ng/ml, 24 h
4T1 lung metastases = test: Spontaneous 4T1 breast to lung metastasis; format: in vivo, Balb/c mice; conditions: 150 mg/kg p.o. b.i.d. for 15 days
[10] = Body weight and toxicity in mouse studies; format: in vivo
Water solubility = format: physicochemical
pY118 paxillin = test: Immunoblotting of pY118 paxillin in orthotopic 4T1 tumors; format: in vivo, Balb/c mice; conditions: 0.5 mg/ml ad libitum
[11] = test system: MDA-MB-231 orthotopic tumors; test: Orthotopic MDA-MB-231 tumor growth; format: in vivo, SCID mice; conditions: 0.5 mg/ml ad libitum, Day 27 (15 days of administration)
[12] = target: FAK pY397 phosphorylation (Homo sapiens, UniProt Q05397); test: Immunoblotting of FAK pY397 in MDA-MB-231 tumors; format: in vivo; conditions: 0.5 mg/ml ad libitum
Sequence of FAK pY397 phosphorylation (Q05397 whole entry): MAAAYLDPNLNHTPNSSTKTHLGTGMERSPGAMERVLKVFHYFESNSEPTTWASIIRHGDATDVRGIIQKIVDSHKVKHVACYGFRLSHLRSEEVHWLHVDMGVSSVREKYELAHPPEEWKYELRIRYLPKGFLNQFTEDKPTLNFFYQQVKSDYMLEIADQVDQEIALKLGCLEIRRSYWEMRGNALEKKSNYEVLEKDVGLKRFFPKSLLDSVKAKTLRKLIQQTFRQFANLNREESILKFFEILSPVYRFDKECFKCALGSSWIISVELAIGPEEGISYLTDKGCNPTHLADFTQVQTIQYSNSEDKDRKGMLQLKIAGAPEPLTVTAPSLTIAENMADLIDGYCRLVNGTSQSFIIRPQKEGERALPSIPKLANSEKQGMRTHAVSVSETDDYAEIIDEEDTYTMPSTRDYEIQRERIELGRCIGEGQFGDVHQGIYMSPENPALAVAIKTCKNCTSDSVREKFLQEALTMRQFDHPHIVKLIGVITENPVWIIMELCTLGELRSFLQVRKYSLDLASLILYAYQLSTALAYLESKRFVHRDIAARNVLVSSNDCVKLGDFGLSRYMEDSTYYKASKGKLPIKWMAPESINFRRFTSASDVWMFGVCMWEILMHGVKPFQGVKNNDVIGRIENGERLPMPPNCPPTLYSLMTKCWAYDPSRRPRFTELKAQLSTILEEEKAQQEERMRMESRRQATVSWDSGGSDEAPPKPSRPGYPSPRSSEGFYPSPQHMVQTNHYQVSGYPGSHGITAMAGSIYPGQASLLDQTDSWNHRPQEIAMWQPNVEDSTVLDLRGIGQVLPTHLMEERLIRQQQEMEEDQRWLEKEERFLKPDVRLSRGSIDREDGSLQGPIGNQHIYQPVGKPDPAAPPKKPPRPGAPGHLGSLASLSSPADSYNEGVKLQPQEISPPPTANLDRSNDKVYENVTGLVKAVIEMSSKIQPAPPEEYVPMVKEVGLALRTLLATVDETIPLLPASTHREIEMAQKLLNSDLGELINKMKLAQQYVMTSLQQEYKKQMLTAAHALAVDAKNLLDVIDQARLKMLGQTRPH
Outline: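 From day 12 (palpable tumors), mice drank 5% sucrose or 0.5 mg/ml compound in 5% sucrose ad libitum. Tumor growth was followed to Day 70; final tumors were weighed and lysed for immunoblot of the FAK pY397 to total FAK ratio (n=11 control, 13 treated).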

[13] = test system: MDA-MB-231 cells in lungs; test: Experimental metastasis assay; format: in vivo, nude mice; conditions: 150 mg/kg p.o. pre-administered, 1 and 6 h after cell injection
[14] = test system: suspended MDA-MB-231 cells; test: Apoptosis assay; format: cell-based, human; conditions: concentrations up to 10 µM, within 6 h
Outline: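 Suspended MDA-MB-231 cells exposed to test compound or DMSO for 1 h or 6 h, then stained with FITC-annexin V for 30 min and analysed by flow cytometry within 1 h. Quadrant gates were set from autofluorescence (negative) and staurosporine 1 µM (positive) controls. Apoptosis is the percent of annexin V-positive cells.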

cell motility = conditions: 0.1 to 1.0 µM; cited from earlier work
[15] = test system: adherent cell proliferation; conditions: 1.0 µM; cited from earlier work
[16] = test system: carcinoma cells in three-dimensional culture; conditions: 0.1 µM; cited from earlier work
Src activity = conditions: adherent or suspended 4T1 cells; cited from earlier work
glioma tumor = conditions: mice; cited from earlier work
[17] = 0.5 mg/ml ad libitum, orthotopic 4T1 tumors

CN(c1ncccc1CNc1nc(Nc2ccc3c(c2)CC(=O)N3)ncc1C(F)(F)F)S(C)(=O)=O [PF-562,271]
growth of subcutaneous human tumor xenografts [1]: reduces the growth | tumor microvessel density [2]: reduced tumor microvessel density

CS(=O)(=O)c1cccc(CNc2nc(Nc3ccc4c(c3)CCC(=O)N4)ncc2C(F)(F)F)c1 [PF-573,228]
prostate carcinoma cell motility (prostate carcinoma cells): prevented prostate carcinoma cell motility in vitro

CNC(=O)c1ccccc1Nc1cc(Nc2ccc(N3CCOCC3)cc2OC)ncc1C(F)(F)F [PND-1186]
Cmax (Pharmacokinetic; 30 mg/kg i.p.): 34.8 µM | bioavailability (Pharmacokinetic; Balb/c, mouse, ip, 30 mg/kg): 31.1% | bioavailability (Pharmacokinetic; Balb/c, mouse, ip, 100 mg/kg): 42.2% | Cmax (Pharmacokinetic; Balb/c, mouse, ip, 100 mg/kg, CMAX, 100 mg/kg i.p.): 117 µM | concentration at 7 days (Pharmacokinetic; Balb/c, mouse, oral, 0.5 mg/ml): 1.2 µM | bioavailability (Pharmacokinetic; Balb/c, mouse, po, 150 mg/kg): 14.8% | maximal PND-1186 in tumors ([3]; 30 mg/kg single i.p.): 0.75 µg/g | time to maximal PND-1186 in tumors ([3]; 30 mg/kg single i.p.): ≤ 1 h | maximal PND-1186 in tumors ([3]; 100 mg/kg single i.p.): 16.1 µg/g | time to maximal PND-1186 in tumors ([3]; 100 mg/kg single i.p.): ≤ 1 h | concentration at 7 days ([3]; Balb/c, mouse, tumor, oral, 0.5 mg/ml): 522 ng/g | FAK pY397 phosphorylation in primary 4T1 tumors [4, 17]: sufficient to inhibit | tumor FAK pY397 phosphorylation at 12 h ([4]; 30 mg/kg single i.p., subcutaneous 4T1 tumors, 12 h): not significantly inhibited | p130Cas pY410 phosphorylation in primary 4T1 tumors [5, 17]: sufficient to inhibit | p130Cas Tyr-410 phosphorylation (pY410Cas) in tumors ([5]; 100 mg/kg single i.p., subcutaneous 4T1 tumors, by 3 h): significantly reduced | tumor size by caliper measurements versus control ([6]; 0.5 mg/ml ad libitum, Day 13): tumor size was significantly different | reduction of final tumor volume compared to vehicle control ([6]; 150 mg/kg p.o. b.i.d., 16 days): 3 fold | tumor volume compared to vehicle control ([6]; 150 mg/kg p.o. b.i.d., Day 7): significantly reduced tumor volume | vascular differences by anti-CD31 staining [7]: no major vascular differences | spleen size ([8]; 0.5 mg/ml ad libitum): of normal size | spleen appearance ([8]; 150 mg/kg p.o. b.i.d.): healthy and indistinguishable from non-treated, non-tumor bearing mice | spleen weight, vehicle-treated over PND-1186-treated mice ([8]; 150 mg/kg p.o. b.i.d.): > 2 fold | IL-6 release [9]: inhibited IL-6 release in a dose-dependent manner | mice with high lung metastatic burden (4T1 lung metastases): no mice with a high metastatic burden | toxicity or weight loss ([10]; 0.5 mg/ml ad libitum administration): no signs of toxicity or weight loss; also recorded: without toxicity or weight loss | effect on total body weight ([10]; 150 mg/kg p.o. b.i.d., 4T1 tumor-bearing Balb/c mice): without affects on total body weight | solubility (Water solubility): > 20 mg/mL | pY118 paxillin phosphorylation in tumors (pY118 paxillin): inhibited | tumor size by caliper measurements versus control [11]: control tumors were significantly larger | FAK pY397 phosphorylation in MDA-MB-231 tumors [12]: significantly reduce | accumulation of tumor cells in the lungs [13]: significantly inhibited the accumulation of tumor cells in the lungs | MDA-MB-231 apoptosis by annexin V binding [14]: did not promote MDA-MB-231 apoptosis | cell motility (cell motility): prevents cell motility in a dose-dependent fashion | adherent cell proliferation [15]: limited inhibitory effects on adherent cell proliferation | carcinoma cell apoptosis under three-dimensional culture conditions [16]: selectively promotes carcinoma cell apoptosis | Src activity (Src activity): does not inhibit Src activity

CNC(=O)c1ccccc1Nc1nc(Nc2ccc(N3CCOCC3)cc2OC)ncc1Cl [TAE-226]
glioma tumor growth (glioma tumor): can prevent glioma tumor growth in mice
